# Measured values gathered from unrelated publications.
# Protocols differ between the studies behind these lines.
SMILES,method,sample,time,pH,temperature,endpoint,value
CN(C)C(=O)CN1CCN(c2cnc3c(cc(C(=O)NCc4ccc(Cl)cc4)c(=O)n3CC(=O)N3CC(C)(F)C3)n2)C1=O,,aqueous buffer,24 h,pH 7.4,37 °C,thermodynamic solubility,< 1.56 µM
CCn1cc(C2CC2)c2c(Cc3cnc(C(F)(F)F)c(Cl)c3)n(C)nc2c1=O,nephelometry,aqueous buffer,30 min,pH 6.5,,kinetic solubility,50 to 100 µM
C[C@H]1COC2=C1C(=O)C(=O)c1c2ccc2c1CCCC2(C)C,,PBS,24 h,pH 7.4,25 °C,thermodynamic solubility,18.3 µg/mL
CCNCc1cnn(-c2ccc(-n3ccc(Cl)c(Cl)c3=O)cc2)c1C(F)(F)F,,PBS,24 h,pH 7.4,,kinetic solubility,144 µM
Cc1cc(C#N)cc(C)c1Oc1nc(Nc2ccc(C#N)cc2)nc(N)c1Br,,FaSSIF,24 h,pH 6.5,,thermodynamic solubility,0.52 µg/mL
CC[C@@](N)(c1cnc(C(F)(F)F)c(Cl)c1)c1c2ncn(C3CC3)c(=O)c2nn1C,nephelometry,aqueous buffer,30 min,pH 6.5,,kinetic solubility,80 to 160 µM
CCNC(=O)c1cnn(-c2ccc(-n3ccc(Cl)c(Cl)c3=O)cc2)c1C(F)(F)F,,PBS,24 h,pH 7.4,,kinetic solubility,0.2 µM
O=C(O)c1cn(-c2ccc(-c3ccc(C(=O)N4CCNCC4)cc3)cc2)cc(O)c1=O,,aqueous buffer,,pH 7.4,,kinetic solubility,290 µM
Cn1cncc1[C@@](N)(c1ccc(Cl)cc1)c1ccc2c(c1)c(-c1cccc(Cl)c1)cc(=O)n2C,,FeSSIF,,pH 5,37 °C,solubility,448 µg/mL
Cn1nc2c(=O)n(C3CC3)ccc2c1[C@](C)(O)c1cnc(C(F)(F)F)c(Cl)c1,nephelometry,aqueous buffer,30 min,pH 6.5,,kinetic solubility,80 to 160 µM
CC1(F)CN(C(=O)Cn2c(=O)c(C(=O)NCc3ccc(Cl)cc3)cc3nc(N4CCN(CC(=O)O)C4=O)cnc32)C1,,aqueous buffer,24 h,pH 7.4,37 °C,thermodynamic solubility,5660 µM
CCn1cc(C2CC2)c2c(Cc3ccc(C(F)(F)F)nc3)n(C)nc2c1=O,nephelometry,aqueous buffer,30 min,pH 6.5,,kinetic solubility,130 to 260 µM
N#C/C(=C\c1c[nH]nc1-c1cccc(Br)c1)C(=O)O,,PBS,24 h,pH 7.4,,kinetic solubility,0.1 µM
CCn1cc(C2CC2)c2c(Cc3ccc(C(F)(F)F)c(F)c3)n(C)nc2c1=O,nephelometry,aqueous buffer,30 min,pH 6.5,,kinetic solubility,16 to 32 µM
CC1(F)CN(C(=O)Cn2c(=O)c(C(=O)NCc3ccc(Cl)cc3)cc3nccnc32)C1,,aqueous buffer,24 h,pH 7.4,37 °C,thermodynamic solubility,52.6 µM
